ChEMBL document CHEMBL1165869, “Synthesis, characterization and antihypertensive activity of pyridazinone derivatives” (2010)

System: Rattus norvegicus
Assay: Antihypertensive activity against methyl prednisolone acetate-indcuced hypertension in normotensive albino rat assessed as reduction in mean arterial pressure at 20 mg/kg, ip after 1 hr
Assay type: functional, Artery
Set-up: scale not given: the % may be the effect or the level left
Conditions: route intraperitoneal
In short: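 Albino rats (200–250 g), conditioned in restrainer 10 min daily for one week; hypertension induced by s.c. methyl prednisolone acetate 20 mg/kg/wk for 2 weeks. Compound suspended in 1% CMC, given i.p.; mean arterial pressure read 1 h later in conscious rats by non-invasive tail-cuff. Groups of 5; mean ± SEM; one-way ANOVA with Dunnett test versus hypertensive control.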

**Q.** For `Cc1ccc(C2=NN(CN3CCCCC3)C(=O)CC2)cc1`, which Activity is on record?
**A.** 35.56%

**Q.** `Cc1ccc(C2=NN(CN3CCNCC3)C(=O)CC2)cc1` was tested. Which Activity did it give?
**A.** 40.98%

**Q.** For `COc1ccc(C2=NN(CN3CCNCC3)C(=O)CC2)cc1`, which Activity is on record?
**A.** 35.44%

**Q.** For `O=C1CCC(c2ccc(Cl)cc2)=NN1CN1CCNCC1`, which Activity is on record?
**A.** 28.78%

**Q.** With `O=C1CCC(c2ccc(Cl)cc2)=NN1Cn1cncn1` as the molecule, how does the Activity read?
**A.** 29.77%

**Q.** How did the Activity turn out when `CC(C)Cc1ccc(C2=NN(CN3CCNCC3)C(=O)CC2)cc1` was run?
**A.** 32.48%

**Q.** With `CC(C)Cc1ccc(C2=NN(CN3CCCCC3)C(=O)CC2)cc1` as the molecule, how does the Activity read?
**A.** 16.09%

**Q.** For `O=C1CCC(c2ccc(-c3ccccc3)cc2)=NN1CN1CCOCC1`, which Activity is on record?
**A.** 29.52%

**Q.** With `O=C1CCC(c2ccc(-c3ccccc3)cc2)=NN1CN1CCCCC1` as the molecule, how does the Activity read?
**A.** 29.52%

**Q.** How did the Activity turn out when `CN1CCN(CN2N=C(c3ccc(-c4ccccc4)cc3)CCC2=O)CC1` was run?
**A.** 25.58%

**Q.** Which Activity does the source give for `O=C1CCC(c2ccccc2)=NN1CN1CCOCC1` here?
**A.** 31.21%

**Q.** How did the Activity turn out when `O=C1CCC(c2ccccc2)=NN1CN1CCCC1` was run?
**A.** 19.11%

**Q.** `Cc1ccc(C2=NN(CN3CCN(C)CC3)C(=O)CC2)cc1` was tested. Which Activity did it give?
**A.** 39.13%

**Q.** With `Cc1ccc(C2=NN(CN3c4ccccc4Sc4ccccc43)C(=O)CC2)cc1` as the molecule, how does the Activity read?
**A.** 34.94%

**Q.** `Cc1ccc(C2=NN(CN3CCCC3)C(=O)CC2)cc1` was tested. Which Activity did it give?
**A.** 31.74%

**Q.** For `COc1ccc(C2=NN(CN3CCN(C)CC3)C(=O)CC2)cc1`, which Activity is on record?
**A.** 36.05%

**Q.** How did the Activity turn out when `COc1ccc(C2=NN(CN3c4ccccc4Sc4ccccc43)C(=O)CC2)cc1` was run?
**A.** 33.83%

**Q.** How did the Activity turn out when `O=C1CCC(c2ccccc2)=NN1CN1CCNCC1` was run?
**A.** 41.99%

**Q.** How did the Activity turn out when `CCc1ccc(C2=NN(CN3CCN(C)CC3)C(=O)CC2)cc1` was run?
**A.** 47.14%

**Q.** With `O=C1CCC(c2ccc(Cl)cc2)=NN1CN1CCCCC1` as the molecule, how does the Activity read?
**A.** 24.84%

**Q.** For `CN1CCN(CN2N=C(c3ccc(Cl)cc3)CCC2=O)CC1`, which Activity is on record?
**A.** 39.5%

**Q.** With `O=C1CCC(c2ccc(Cl)cc2)=NN1CN1c2ccccc2Sc2ccccc21` as the molecule, how does the Activity read?
**A.** 38.88%

**Q.** `O=C1CCC(c2ccc(-c3ccccc3)cc2)=NN1CN1CCCC1` was tested. Which Activity did it give?
**A.** 30.14%

**Q.** With `O=C1CCC(c2ccc(-c3ccccc3)cc2)=NN1Cn1cncn1` as the molecule, how does the Activity read?
**A.** 39.5%

**Q.** `O=C1CCC(c2ccccc2)=NN1CN1c2ccccc2Sc2ccccc21` was tested. Which Activity did it give?
**A.** 42.4%

**Q.** How did the Activity turn out when `O=C1CCC(c2ccccc2)=NN1Cn1ccc2ccccc21` was run?
**A.** 15.81%

**Q.** For `O=C1CCC(c2ccccc2)=NN1Cn1cncn1`, which Activity is on record?
**A.** 38.7%

**Q.** For `O=C1CCC(c2ccc(Cl)cc2)=NN1CN1CCCC1`, which Activity is on record?
**A.** 30.01%

**Q.** For `CC(C)Cc1ccc(C2=NN(CN3CCN(C)CC3)C(=O)CC2)cc1`, which Activity is on record?
**A.** 28.29%

**Q.** For `CCc1ccc(C2=NN(Cn3ccc4ccccc43)C(=O)CC2)cc1`, which Activity is on record?
**A.** 32.97%

**Q.** With `CC(C)Cc1ccc(C2=NN(CN3CCOCC3)C(=O)CC2)cc1` as the molecule, how does the Activity read?
**A.** 24.22%

**Q.** How did the Activity turn out when `COc1ccc(C2=NN(Cn3ccc4ccccc43)C(=O)CC2)cc1` was run?
**A.** 32.72%

**Q.** How did the Activity turn out when `COc1ccc(C2=NN(CN3CCCC3)C(=O)CC2)cc1` was run?
**A.** 31.62%

**Q.** `CC(C)Cc1ccc(C2=NN(Cn3cncn3)C(=O)CC2)cc1` was tested. Which Activity did it give?
**A.** 34.94%

**Q.** For `CCc1ccc(C2=NN(CN3CCOCC3)C(=O)CC2)cc1`, which Activity is on record?
**A.** 47.31%

**Q.** How did the Activity turn out when `CC(C)Cc1ccc(C2=NN(CN3c4ccccc4Sc4ccccc43)C(=O)CC2)cc1` was run?
**A.** 25.58%

**Q.** With `CC(C)Cc1ccc(C2=NN(CN3CCCC3)C(=O)CC2)cc1` as the molecule, how does the Activity read?
**A.** 32.97%

**Q.** Which Activity does the source give for `COc1ccc(C2=NN(Cn3cncn3)C(=O)CC2)cc1` here?
**A.** 29.27%

**Q.** With `CCc1ccc(C2=NN(CN3CCNCC3)C(=O)CC2)cc1` as the molecule, how does the Activity read?
**A.** 36.05%

**Q.** With `CN1CCN(CN2N=C(c3ccccc3)CCC2=O)CC1` as the molecule, how does the Activity read?
**A.** 39.93%

**Q.** Which Activity does the source give for `O=C1CCC(c2ccc(-c3ccccc3)cc2)=NN1CN1c2ccccc2Sc2ccccc21` here?
**A.** 25.91%

**Q.** For `O=C1CCC(c2ccc(-c3ccccc3)cc2)=NN1Cn1ccc2ccccc21`, which Activity is on record?
**A.** 33.46%

**Q.** How did the Activity turn out when `Cc1ccc(C2=NN(Cn3cncn3)C(=O)CC2)cc1` was run?
**A.** 41.16%

**Q.** For `COc1ccc(C2=NN(CN3CCOCC3)C(=O)CC2)cc1`, which Activity is on record?
**A.** 29.77%

**Q.** Which Activity does the source give for `COc1ccc(C2=NN(CN3CCCCC3)C(=O)CC2)cc1` here?
**A.** 27.16%

**Q.** `CCc1ccc(C2=NN(CN3CCCC3)C(=O)CC2)cc1` was tested. Which Activity did it give?
**A.** 44.31%

**Q.** For `O=C1CCC(c2ccccc2)=NN1CN1CCCCC1`, which Activity is on record?
**A.** 33.46%

**Q.** How did the Activity turn out when `O=C1CCC(c2ccc(-c3ccccc3)cc2)=NN1CN1CCNCC1` was run?
**A.** 30.14%

**Q.** Which Activity does the source give for `Cc1ccc(C2=NN(Cn3ccc4ccccc43)C(=O)CC2)cc1` here?
**A.** 23.85%

**Q.** With `Cc1ccc(C2=NN(CN3CCOCC3)C(=O)CC2)cc1` as the molecule, how does the Activity read?
**A.** 14.12%

**Q.** With `O=C1CCC(c2ccc(Cl)cc2)=NN1CN1CCOCC1` as the molecule, how does the Activity read?
**A.** 25.83%

**Q.** For `CCc1ccc(C2=NN(CN3CCCCC3)C(=O)CC2)cc1`, which Activity is on record?
**A.** 30.51%

**Q.** How did the Activity turn out when `CCc1ccc(C2=NN(CN3c4ccccc4Sc4ccccc43)C(=O)CC2)cc1` was run?
**A.** 36.17%

**Q.** Which Activity does the source give for `O=C1CCC(c2ccc(Cl)cc2)=NN1Cn1ccc2ccccc21` here?
**A.** 36.3%

**Q.** Which Activity does the source give for `CCc1ccc(C2=NN(Cn3cncn3)C(=O)CC2)cc1` here?
**A.** 29.52%

**Q.** Which Activity does the source give for `CC(C)Cc1ccc(C2=NN(Cn3ccc4ccccc43)C(=O)CC2)cc1` here?
**A.** 28.91%

**Q.** With `NNc1nncc2ccccc12` [HYDRALAZINE] as the molecule, how does the Activity read?
**A.** 40.76%
